Test results taken from ChEMBL document CHEMBL2150901, “Synthesis and biological activity of tricyclic cycloalkylimidazo-, pyrimido- and diazepinopurinediones” (Eur J Med Chem, 2011).
pKi: −log10 of the molar value. The source made the active and inactive calls. The rule behind the calls is not given here.

Tests used:
[1] = system: Mus musculus; assay: Neurotoxicity in F1 albino mouse assessed as minimal motor impairment at 300 mg/kg, ip after 1 hr by rotorod test; format: toxicity, organism-based; set-up: dose 300 mg/kg, route intraperitoneal; settings: in vivo
Outline: (§1)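 Male albino F-1 mice (18–25 g), groups of 1–5 (rotorod 2–8). Compound given ip as a suspension in 0.5% methylcellulose at 30, 100 and 300 mg/kg. Seizures by maximal electroshock or subcutaneous pentylenetetrazole; neurotoxicity by rotorod. Read at 0.5 and 4 h, with some at 0.25, 1 and 2 h. Value is the minimum active dose, with protected (or toxic)/tested animals.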

[2] = biological target: T1, Adenosine receptor A1 (Rattus norvegicus, UniProt P25099); assay: Displacement of [3H]CCPA from adenosine A1 receptor in rat brain cortical membrane; format: cell membranes
T1 sequence (P25099 whole entry): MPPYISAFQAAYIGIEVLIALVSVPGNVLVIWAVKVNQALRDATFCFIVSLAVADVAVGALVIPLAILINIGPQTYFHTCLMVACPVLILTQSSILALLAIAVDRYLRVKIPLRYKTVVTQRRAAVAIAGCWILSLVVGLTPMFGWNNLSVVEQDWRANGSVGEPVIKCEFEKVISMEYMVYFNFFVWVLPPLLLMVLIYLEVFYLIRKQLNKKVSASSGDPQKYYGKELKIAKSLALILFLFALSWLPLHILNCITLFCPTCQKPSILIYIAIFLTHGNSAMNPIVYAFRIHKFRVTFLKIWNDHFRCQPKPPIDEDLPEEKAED

[3] = system: Mus musculus; assay: Neurotoxicity in F1 albino mouse assessed as minimal motor impairment at 300 mg/kg, ip after 0.25 hrs by rotorod test; format: toxicity, organism-based; set-up: dose 300 mg/kg, route intraperitoneal; settings: in vivo; outline: as §1
[4] = system: Mus musculus; assay: Anticonvulsant activity in F1 albino mouse assessed as protection against subcutaneous pentylenetetrazole-induced seizures at 300 mg/kg, ip after 1 hr; format: functional, organism-based; set-up: dose 300 mg/kg; outline: as §1
[5] = system: Mus musculus; assay: Anticonvulsant activity in F1 albino mouse assessed as protection against maximal electroshock-induced seizures at 300 mg/kg, ip after 0.5 hrs; format: functional, organism-based; set-up: dose 300 mg/kg; outline: as §1
[6] = biological target: T2, Adenosine receptor A1 (Rattus norvegicus) (UniProt P25099); assay: Displacement of [3H]CCPA from adenosine A1 receptor in rat brain cortical membrane at 25 uM; format: cell membranes
T2 sequence (whole entry): T1 sequence (P25099 whole entry)

[7] = system: Mus musculus; assay: Anticonvulsant activity in F1 albino mouse assessed as protection against subcutaneous pentylenetetrazole-induced seizures at 300 mg/kg, ip after 0.25 hrs; format: functional, organism-based; set-up: dose 300 mg/kg; outline: as §1
[8] = system: Mus musculus; assay: Anticonvulsant activity in F1 albino mouse assessed as protection against subcutaneous pentylenetetrazole-induced seizures at 300 mg/kg, ip after 0.5 hrs; format: functional, organism-based; set-up: dose 300 mg/kg; outline: as §1
[9] = system: Mus musculus; assay: Anticonvulsant activity in F1 albino mouse assessed as protection against maximal electroshock-induced seizures at 300 mg/kg, ip after 4 hrs; format: functional, organism-based; set-up: dose 300 mg/kg; outline: as §1
[10] = system: Mus musculus; assay: Anticonvulsant activity in F1 albino mouse assessed as protection against subcutaneous pentylenetetrazole-induced seizures at 300 mg/kg, ip after 4 hrs; format: functional, organism-based; set-up: dose 300 mg/kg; outline: as §1
[11] = species on record: Rattus norvegicus; assay: Selectivity ratio of Ki for adenosine A1 receptor in rat brain cortical membrane to Ki for adenosine A2A receptor in rat brain striatal membrane; format: cell membranes
Outline: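 Ki ratios from radioligand competition binding. Rat A1 used brain cortical membranes and rat A2A used brain striatal membranes. Human A1 and A2A used membranes of CHO cells expressing the receptors. A1 radioligand [³H]CCPA; A2A radioligand [³H]MSX-2. Potent compounds were tested at 6–7 concentrations spanning 3 orders of magnitude.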

[12] = biological target: Adenosine receptor A2a (Rattus norvegicus, UniProt P30543); assay: Displacement of [3H]MSX-2 from adenosine A2A receptor in rat brain striatal membrane; format: cell membranes
[13] = system: Mus musculus; assay: Anticonvulsant activity in F1 albino mouse assessed as protection against maximal electroshock-induced seizures at 300 mg/kg, ip after 0.25 hrs; format: functional, organism-based; set-up: dose 300 mg/kg; outline: as §1
[14] = system: Mus musculus; assay: Neurotoxicity in F1 albino mouse assessed as minimal motor impairment at 300 mg/kg, ip after 4 hrs by rotorod test; format: toxicity, organism-based; set-up: dose 300 mg/kg, route intraperitoneal; settings: in vivo; outline: as §1
[15] = system: Mus musculus; assay: Anticonvulsant activity in F1 albino mouse assessed as protection against maximal electroshock-induced seizures at 300 mg/kg, ip after 1 hr; format: functional, organism-based; set-up: dose 300 mg/kg; outline: as §1
[16] = system: Mus musculus; assay: Neurotoxicity in F1 albino mouse assessed as minimal motor impairment at 300 mg/kg, ip after 0.5 hrs by rotorod test; format: toxicity, organism-based; set-up: dose 300 mg/kg, route intraperitoneal; settings: in vivo; outline: as §1

Adenosine receptor A2a, sequence (P30543 whole entry): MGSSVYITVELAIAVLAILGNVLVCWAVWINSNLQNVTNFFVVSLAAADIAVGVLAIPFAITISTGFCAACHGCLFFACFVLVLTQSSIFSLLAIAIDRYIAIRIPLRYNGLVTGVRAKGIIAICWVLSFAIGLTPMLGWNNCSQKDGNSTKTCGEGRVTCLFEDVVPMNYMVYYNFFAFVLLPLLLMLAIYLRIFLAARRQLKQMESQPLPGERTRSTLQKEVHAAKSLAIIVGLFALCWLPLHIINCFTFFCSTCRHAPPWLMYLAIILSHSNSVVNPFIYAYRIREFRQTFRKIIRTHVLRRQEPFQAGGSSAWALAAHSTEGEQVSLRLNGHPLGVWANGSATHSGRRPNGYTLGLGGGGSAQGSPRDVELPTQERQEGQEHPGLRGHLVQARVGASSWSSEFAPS

## Cn1c(=O)c2c(nc3n2CCCN3C2CC2)n(C)c1=O
[1]
  Activity: Non-toxic
[2]
  pKi: ≤ 4.60
[3]
  Activity: Non-toxic
[4]
  Activity: inactive
[5]
  Activity: inactive
[6]
  inhibition: 43%
[7]
  Activity: inactive
[8]
  Activity: inactive
[9]
  Activity: inactive
[10]
  Activity: inactive
[11]
  Ratio Ki: 20
[12]
  pKi: 5.91
[13]
  Activity: inactive
[14]
  Activity: Non-toxic
[15]
  Activity: inactive
[16]
  Activity: Toxic

## Cn1c(=O)c2c(nc3n2CCN3CC2CCCCC2)n(C)c1=O
[1]
  Activity: Non-toxic
[2]
  pKi: ≤ 4.60
[3]
  Activity: Non-toxic
[4]
  Activity: inactive
[5]
  Activity: inactive
[6]
  inhibition: 41%
[7]
  Activity: inactive
[8]
  Activity: inactive
[9]
  Activity: inactive
[10]
  Activity: inactive
[11]
  Ratio Ki: > 13
[12]
  pKi: 5.70
[13]
  Activity: inactive
[14]
  Activity: Non-toxic
[15]
  Activity: inactive
[16]
  Activity: Non-toxic

## Cn1c(=O)c2c(nc3n2CCCCN3C2CCCC2)n(C)c1=O
[1]
  Activity: Non-toxic
[2]
  pKi: 5.30
[3]
  Activity: Non-toxic
[4]
  Activity: inactive
[5]
  Activity: inactive
[7]
  Activity: inactive
[8]
  Activity: inactive
[9]
  Activity: inactive
[10]
  Activity: inactive
[11]
  Ratio Ki: 4
[12]
  pKi: 5.86
[13]
  Activity: inactive
[14]
  Activity: Non-toxic
[15]
  Activity: inactive
[16]
  Activity: Non-toxic

## CC1CCCCC1N1CCCCn2c1nc1c2c(=O)n(C)c(=O)n1C (mixture of isomers)
[1]
  Activity: Non-toxic
[2]
  pKi: < 4.60
[3]
  Activity: Non-toxic
[4]
  Activity: inactive
[5]
  Activity: inactive
[6]
  inhibition: 27%
[7]
  Activity: inactive
[8]
  Activity: Active
[9]
  Activity: inactive
[10]
  Activity: inactive
[11]
  Ratio Ki: > 7
[12]
  pKi: 5.46
[13]
  Activity: inactive
[14]
  Activity: Non-toxic
[15]
  Activity: inactive
[16]
  Activity: Non-toxic

## C[C@H](C1CCCCC1)N1CCCn2c1nc1c2c(=O)n(C)c(=O)n1C
[1]
  Activity: Non-toxic
[2]
  pKi: 5.10
[3]
  Activity: Non-toxic
[4]
  Activity: inactive
[5]
  Activity: inactive
[7]
  Activity: inactive
[8]
  Activity: inactive
[9]
  Activity: inactive
[10]
  Activity: inactive
[11]
  Ratio Ki: 6
[12]
  pKi: 5.89
[13]
  Activity: inactive
[14]
  Activity: Non-toxic
[15]
  Activity: inactive
[16]
  Activity: Non-toxic

## Cn1c(=O)c2c(nc3n2CCCCN3C2CCCCC2)n(C)c1=O
[1]
  Activity: Non-toxic
[2]
  pKi: 5.67
[3]
  Activity: Non-toxic
[4]
  Activity: inactive
[5]
  Activity: inactive
[7]
  Activity: inactive
[8]
  Activity: inactive
[9]
  Activity: inactive
[10]
  Activity: inactive
[11]
  Ratio Ki: 1
[12]
  pKi: 5.53
[13]
  Activity: inactive
[14]
  Activity: Non-toxic
[15]
  Activity: inactive
[16]
  Activity: Non-toxic

## CC(C1CCCCC1)N1CCCn2c1nc1c2c(=O)n(C)c(=O)n1C (racemic)
[1]
  Activity: Non-toxic
[2]
  pKi: 5.12
[3]
  Activity: Non-toxic
[4]
  Activity: inactive
[5]
  Activity: inactive
[7]
  Activity: inactive
[8]
  Activity: inactive
[9]
  Activity: inactive
[10]
  Activity: inactive
[11]
  Ratio Ki: 6
[12]
  pKi: 5.91
[13]
  Activity: inactive
[14]
  Activity: Non-toxic
[15]
  Activity: inactive
[16]
  Activity: Non-toxic

## Cn1c(=O)c2c(nc3n2CCN3CCC2=CCCCC2)n(C)c1=O
[1]
  Activity: Non-toxic
[2]
  pKi: 5.61
[3]
  Activity: Non-toxic
[4]
  Activity: inactive
[5]
  Activity: inactive
[7]
  Activity: inactive
[8]
  Activity: inactive
[9]
  Activity: inactive
[10]
  Activity: inactive
[11]
  Ratio Ki: 1
[12]
  pKi: 5.69
[13]
  Activity: inactive
[14]
  Activity: Toxic
[15]
  Activity: inactive
[16]
  Activity: Non-toxic

## CC1CCCCC1N1CCCn2c1nc1c2c(=O)n(C)c(=O)n1C (mixture of isomers)
[1]
  Activity: Non-toxic
[2]
  pKi: < 4.60
[3]
  Activity: Non-toxic
[4]
  Activity: inactive
[5]
  Activity: inactive
[6]
  inhibition: 31%
[7]
  Activity: inactive
[8]
  Activity: inactive
[9]
  Activity: inactive
[10]
  Activity: inactive
[11]
  Ratio Ki: > 23
[12]
  pKi: 5.97
[13]
  Activity: inactive
[14]
  Activity: Non-toxic
[15]
  Activity: inactive
[16]
  Activity: Non-toxic

## Cn1c(=O)c2c(nc3n2CCN3C2CCCC2)n(C)c1=O
[1]
  Activity: Non-toxic
[2]
  pKi: 4.60
[3]
  Activity: Non-toxic
[4]
  Activity: inactive
[5]
  Activity: inactive
[6]
  inhibition: 50%
[7]
  Activity: inactive
[8]
  Activity: Active
[9]
  Activity: inactive
[10]
  Activity: inactive
[11]
  Ratio Ki: 8
[12]
  pKi: 5.51
[13]
  Activity: inactive
[14]
  Activity: Non-toxic
[15]
  Activity: inactive
[16]
  Activity: Toxic
